Assay results as given in ChEMBL document CHEMBL1143743, “A new class of anti-thrombosis hexahydropyrazino-[1',2':1,6]pyrido-[3,4-b]-indole-1,4-dions: design, synthesis, logK determination, and QSAR analysis” (Bioorg Med Chem, 2007).

Legend:
Rattus norvegicus [1] = assay: Antithrombotic activity in Wistar rat assessed as dry thrombus weight at 0.5 umol/kg, iv; assay type: functional
Summary of the method: (§1)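 Male Wistar rats (250–300 g) under ip pentobarbital sodium (80.0 mg/kg). Arteriovenous shunt: polyethylene tube holding a weighed 6 cm thread, filled with heparin sodium (50 IU/ml in NS), joins left jugular vein to right carotid artery. Heparin, then compound in NS (kept on ice), injected through the tube; blood flows 15 min. Thread weighed wet, then dry after 2 weeks in a desiccator.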

Rattus norvegicus [2] = assay: Antithrombotic activity in Wistar rat assessed as wet thrombus weight at 0.5 umol/kg, iv; assay type: functional; summary of the method: as §1
[3] = HPLC retention, log K of the compound
Rattus norvegicus [4] = assay: Antithrombotic activity in Wistar rat assessed as wet thrombus weight at 5 nmol/kg, iv; assay type: functional; summary of the method: as §1
Rattus norvegicus [5] = assay: Antithrombotic activity in Wistar rat assessed as dry thrombus weight at 5 nmol/kg, iv; assay type: functional; summary of the method: as §1
Rattus norvegicus [6] = assay: Antithrombotic activity in Wistar rat assessed as wet thrombus weight at 0.5 nmol/kg, iv; assay type: functional; summary of the method: as §1
Rattus norvegicus [7] = assay: Antithrombotic activity in Wistar rat assessed as dry thrombus weight at 0.5 nmol/kg, iv; assay type: functional; summary of the method: as §1
Rattus norvegicus [8] = assay: Antithrombotic activity in Wistar rat assessed as wet thrombus weight at 0.5 umol/kg, po; assay type: functional
Summary of the method: (§2)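 Compound in NS given orally to male Wistar rats (250–300 g), which were then anesthetized with ip pentobarbital sodium (80.0 mg/kg). Thirty min later the carotid artery and jugular vein were exposed. Blood ran 15 min through a polyethylene-tube shunt holding a thread. Wet thrombus weighed, then dry weight recorded after 2 weeks in a desiccator.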

Rattus norvegicus [9] = assay: Antithrombotic activity in Wistar rat assessed as dry thrombus weight at 0.5 umol/kg, po; assay type: functional; summary of the method: as §2
Plasma [10] = assay: Inhibition of PAF-induced platelet aggregation in pig platelet rich plasma; assay type: functional, cell-free; settings: Sus scrofa
Summary of the method: (§3)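 Pig blood anticoagulated with 0.38% sodium citrate (final). PRP taken at 100 g for 10 min, PPP at 1,500 g for 10 min, platelets adjusted to 2 × 10⁸/ml with autologous PPP. Compound in NS (1–0.01 μmol/L final) added to 0.5 ml PRP. Aggregation induced with PAF (10^-7 mol/L final) or ADP (10^-5 mol/L final), followed turbidimetrically at 37 °C for 5 min. Peak height (Am%) compared with NS control; IC50 derived.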

Plasma [11] = assay: Inhibition of ADP-induced platelet aggregation in pig platelet rich plasma; assay type: functional, cell-free; settings: Sus scrofa; summary of the method: as §3
Rattus norvegicus [12] = assay: Antithrombotic activity in Wistar rat assessed as dry thrombus weight at […], iv; assay type: functional
Rattus norvegicus [13] = assay: Antithrombotic activity in Wistar rat assessed as wet thrombus weight at […], iv; assay type: functional

SMILES | log K [3] | Activity (Rattus norvegicus [1]) [mg] | Activity (Rattus norvegicus [2]) [mg] | also measured
O=C1N[C@@H](Cc2ccccc2)C(=O)N2Cc3[nH]c4ccccc4c3C[C@@H]12 | 1.05 | 1.33 | 8.58 | Activity (Rattus norvegicus [4]): 13.3 mg; Activity (Rattus norvegicus [5]): 2.08 mg; Activity (Rattus norvegicus [6]): 15.3 mg; Activity (Rattus norvegicus [7]): 2.39 mg
O=C1N[C@@H](Cc2ccc(O)cc2)C(=O)N2Cc3[nH]c4ccccc4c3C[C@@H]12 | 0.01 | 3.3 | 10.49 | 
O=C1NCC(=O)N2Cc3[nH]c4ccccc4c3C[C@@H]12 | 0.19 | 3.39 | 10.68 | Activity (Rattus norvegicus [8]): 11.57 mg; Activity (Rattus norvegicus [9]): 3.67 mg
CCC(C)[C@@H]1NC(=O)[C@@H]2Cc3c([nH]c4ccccc34)CN2C1=O (stereo partly drawn) | 1.26 | 3.95 | 12.45 | 
N=C(N)NCCC[C@@H]1NC(=O)[C@@H]2Cc3c([nH]c4ccccc34)CN2C1=O | -0.58 | 1.22 | 8.62 | Activity (Rattus norvegicus [4]): 14.52 mg; Activity (Rattus norvegicus [5]): 2.27 mg; Activity (Rattus norvegicus [6]): 15.71 mg; Activity (Rattus norvegicus [7]): 2.45 mg
NCCCC[C@@H]1NC(=O)[C@@H]2Cc3c([nH]c4ccccc34)CN2C1=O | -0.26 | 4.06 | 12.78 | Activity (Rattus norvegicus [8]): 11.75 mg; Activity (Rattus norvegicus [9]): 3.73 mg
CC(C)[C@@H]1NC(=O)[C@@H]2Cc3c([nH]c4ccccc34)CN2C1=O | 0.97 | 1.2 | 8.19 | IC50 (Plasma [10]): 0.294 µM; Activity (Rattus norvegicus [4]): 14.79 mg; IC50 (Plasma [11]): 0.112 µM; Activity (Rattus norvegicus [5]): 2.31 mg; Activity (Rattus norvegicus [6]): 16.88 mg; Activity (Rattus norvegicus [7]): 2.64 mg
CC(=O)Oc1ccccc1C(=O)O [ASPIRIN] |  |  |  | Activity (Rattus norvegicus [12]): 2.4 mg; Activity (Rattus norvegicus [13]): 7.56 mg

Now from value to molecule, other results behind:

log K [3] | SMILES | Activity (Rattus norvegicus [1]) [mg] | Activity (Rattus norvegicus [2]) [mg] | also measured
0.47 | C[C@@H]1NC(=O)[C@@H]2Cc3c([nH]c4ccccc34)CN2C1=O | 3.83 | 12.05 | 
-0.16 | O=C1N[C@@H](CO)C(=O)N2Cc3[nH]c4ccccc4c3C[C@@H]12 | 2.98 | 9.44 | 
0.97 | CSCC[C@@H]1NC(=O)[C@@H]2Cc3c([nH]c4ccccc34)CN2C1=O | 3.28 | 10.41 | 
0.28 | NC(=O)CC[C@@H]1NC(=O)[C@@H]2Cc3c([nH]c4ccccc34)CN2C1=O | 3.52 | 11.1 | 
0.21 | NC(=O)C[C@@H]1NC(=O)[C@@H]2Cc3c([nH]c4ccccc34)CN2C1=O | 3.03 | 9.54 | 
0.21 | O=C(O)CC[C@@H]1NC(=O)[C@@H]2Cc3c([nH]c4ccccc34)CN2C1=O | 3.31 | 10.42 | 
0.15 | O=C(O)C[C@@H]1NC(=O)[C@@H]2Cc3c([nH]c4ccccc34)CN2C1=O | 3.89 | 12.26 | Activity (Rattus norvegicus [8]): 12.42 mg; Activity (Rattus norvegicus [9]): 3.94 mg
1.32 | CC(C)C[C@@H]1NC(=O)[C@@H]2Cc3c([nH]c4ccccc34)CN2C1=O | 3.3 | 10.4 | 
-0.14 | CC(O)[C@@H]1NC(=O)[C@@H]2Cc3c([nH]c4ccccc34)CN2C1=O (stereo partly drawn) | 3.65 | 11.49 | 
0.71 | O=C1NC(CS)C(=O)N2Cc3[nH]c4ccccc4c3C[C@@H]12 (single isomer, unassigned) | 2.88 | 9.06 | 
